What was measured:
Assay type in all cases: functional
[1] = test system: Mus musculus; test: Compound was tested for Trypanocidal Activity in mice at 25 mg/kg; 10/10
[2] = test system: Mus musculus; test: Compound was tested for Trypanocidal Activity in mice at 1.0 mg/kg; 0/10
[3] = test system: Mus musculus; test: Compound was tested for Trypanocidal Activity in mice at 1.5 mg/kg; 2/25
[4] = test system: Mus musculus; test: Compound was tested for Trypanocidal Activity in mice at 15 mg/kg; 10/10
[5] = test system: Mus musculus; test: Compound was tested for Trypanocidal Activity in mice at 6 mg/kg; 26/30
[6] = test system: Mus musculus; test: Compound was tested for Trypanocidal Activity in mice at 10 mg/kg; 19/20
[7] = test system: Mus musculus; test: Compound was tested for Trypanocidal Activity in mice at 4 mg/kg; 20/30
[8] = species on record: Mus musculus; test: Effective dose against Trypanosoma brucei infection in mice
Method in brief: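 Female Swiss-Webster mice (20–25 g) were infected ip with 5×10^4 T. brucei EATRO 110 organisms in fresh mouse blood diluted with minimum essential medium. Groups of 5 or 10 received a single ip dose in normal saline (solution or milled suspension, 20 μL/g) 6 h post-infection. Deaths within 72 h were scored as toxic. Survivors aparasitemic at 28 days (tail-blood wet films, phase contrast) counted as cures. ED50 was computed by Bliss/Litchfield–Wilcoxon, excluding toxic dosages.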

[9] = test system: Mus musculus; test: Compound was tested for Trypanocidal Activity in mice at 40 mg/kg; toxic deaths; 1/5
[10] = test system: Mus musculus; test: Compound was tested for Trypanocidal Activity in mice at 60 mg/kg; 0/5
[11] = test system: Mus musculus; test: Compound was tested for Trypanocidal Activity in mice at 2.5 mg/kg; 21/35
[12] = test system: Mus musculus; test: Compound was tested ffor Trypanocidal Activity in mice at 500 mg/kg; 0/5
[13] = test system: Mus musculus; test: Compound was tested for Trypanocidal Activity in mice at 15 mg/kg; 0/5
[14] = test system: Mus musculus; test: Compound was tested for Trypanocidal Activity in mice at 100 mg/kg; 0/5
[15] = test system: Mus musculus; test: Compound was tested for Trypanocidal Activity in mice at 40 mg/kg; 0/5
[16] = test system: Mus musculus; test: Compound was tested for Trypanocidal Activity in mice at 40 mg/kg; 5/5
[17] = test system: Mus musculus; test: Compound was tested for Trypanocidal Activity in mice at 10 mg/kg; 0/5
[18] = test system: Mus musculus; test: Compound was tested for Trypanocidal Activity in mice at 15 mg/kg; 4/15
[19] = test system: Mus musculus; test: Compound was tested for Trypanocidal Activity in mice at 25 mg/kg; 10/15
[20] = test system: Mus musculus; test: Compound was tested for Trypanocidal Activity in mice at 25 mg/kg; toxic deaths; 8/10
[21] = test system: Mus musculus; test: Compound was tested for Trypanocidal Activity in mice at 15 mg/kg; 9/10
[22] = test system: Mus musculus; test: Compound was tested for Trypanocidal Activity in mice at 1.5 mg/kg; 3/30
[23] = test system: Mus musculus; test: Compound was tested for Trypanocidal Activity in mice at 4 mg/kg; 22/30
[24] = test system: Mus musculus; test: Compound was tested for Trypanocidal Activity in mice at 6 mg/kg; 9/10
[25] = test system: Mus musculus; test: Compound was tested for Trypanocidal Activity in mice at 10 mg/kg; 10/10
[26] = test system: Mus musculus; test: Compound was tested for Trypanocidal Activity in mice at 2.5 mg/kg; 15/30

C/C(=N\NC(=N)N)c1cc(N)cc(/C(C)=N/NC(=N)N)c1.Cl
Cures/total [1]: 10
Cures/total [2]: 0
Cures/total [3]: 2
Mice cured (number) [4]: 10
Cures/total [5]: 26
Cures/total [6]: 19
Cures/total [7]: 20
ED50 [8]: 2.8 mg/kg
Cures/total [9]: 1
Cures/total [10]: 0
Cures/total [11]: 21

C/C(=N\NC(=N)N)c1cc(/C(C)=N/NC(=N)N)c(O)cc1O.Cl
Cures/total [12]: 0
Cures/total [13]: 0
Cures/total [14]: 0
Cures/total [15]: 0

C/C(=N\NC(=N)N)c1ccc([N+](=O)[O-])c(/C(C)=N/NC(=N)N)c1.Cl
ED50 [8]: 20 mg/kg
Cures/total [16]: 5
Cures/total [17]: 0
Cures/total [18]: 4
Cures/total [19]: 10
Cures/total [10]: 0

CC(=O)Nc1cc(/C(C)=N/NC(=N)N)cc(/C(C)=N/NC(=N)N)c1.Cl
Cures/total [2]: 0
Cures/total [20]: 8
Cures/total [21]: 9
Cures/total [22]: 3
Cures/total [23]: 22
Cures/total [24]: 9
Cures/total [15]: 0
Cures/total [25]: 10
Cures/total [26]: 15

Reference: ChEMBL document CHEMBL1122798, “Trypanocidal 1,3-arylene diketone bis(guanylhydrazone)s. Structure-activity relationships among substituted and heterocyclic analogues” (1984)
